Values after ≈ are worked out from the molar mass of the structure shown.
These compounds were tested on Nannizzia gypsea (assay: Antifungal activity against Microsporum gypseum after 48 hrs). Settings: not given.
Type: functional
Outline: (§1)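 Fungi grown in Sabouraud dextrose broth with compound at 37 °C for 48 h. MIC is the lowest concentration completely inhibiting visible growth.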

Point of comparison: `COc1cc2c(cc(OC)c3cc(C)c(O)cc32)c(C)c1O` [TRIGONOCHINENE E], MIC 6.25 mg/L (≈ 20.9 µM). Against it:
- C=CC1=C(C)C(=O)C=C2[C@]1(OO)CC[C@H](C(=C)C)[C@@]2(C)CCC(=O)OC [TRIGONOCHINENE C] — higher, > 50 mg/L
- C=CC1=C(C)C(=O)C=C2[C@]13O[C@H]3C[C@H](C(=C)C)[C@@]2(C)CCC(=O)OC [TRIGONOCHINENE D] — higher, > 50 mg/L

These compounds were tested on Shigella flexneri (assay: Antibacterial activity against Shigella flexneri after 18 hrs). Settings: not given.
Type: functional
Outline: (§2)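 Broth dilution in Mueller Hinton broth, compounds dissolved in DMSO. Cells incubated aerobically with compound at 37 °C for 18 h, with DMSO-only blank cultures. MIC is the lowest concentration giving complete inhibition of visible growth.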

`C=CCc1ccc(O)c(-c2cc(CC=C)ccc2O)c1` [MAGNOLOL] and `COc1cc2c(cc(OC)c3cc(C)c(O)cc32)c(C)c1O` [TRIGONOCHINENE E] cannot be ordered by MIC: over 50 mg/L for the first, over 50 mg/L for the second.

`C=CC1=C(C)C(=O)C=C2[C@]1(OO)CC[C@H](C(=C)C)[C@@]2(C)CCC(=O)OC` [TRIGONOCHINENE C] and `C=CC1=C(C)C(=O)C=C2[C@]13O[C@H]3C[C@H](C(=C)C)[C@@]2(C)CCC(=O)OC` [TRIGONOCHINENE D] cannot be ordered by MIC: over 50 mg/L for the first, over 50 mg/L for the second.

The compounds below were run on Escherichia coli (assay: Antibacterial activity against Escherichia coli after 18 hrs). Settings: not given.
Type: functional
Outline: as §2

`C=CCc1ccc(O)c(-c2cc(CC=C)ccc2O)c1` [MAGNOLOL] and `COc1cc2c(cc(OC)c3cc(C)c(O)cc32)c(C)c1O` [TRIGONOCHINENE E] cannot be ordered by MIC: over 50 mg/L for the first, over 50 mg/L for the second.

`C=CC1=C(C)C(=O)C=C2[C@]1(OO)CC[C@H](C(=C)C)[C@@]2(C)CCC(=O)OC` [TRIGONOCHINENE C] and `C=CC1=C(C)C(=O)C=C2[C@]13O[C@H]3C[C@H](C(=C)C)[C@@]2(C)CCC(=O)OC` [TRIGONOCHINENE D] cannot be ordered by MIC: over 50 mg/L for the first, over 50 mg/L for the second.

The compounds below were run on Helicobacter pylori (assay: Antibacterial activity against metronidazole-resistant Helicobacter pylori ATCC 43504 after 96 hrs). Settings: ATCC 43504, 96 h.
Type: functional
Outline: (§3)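 Agar plates inoculated with H. pylori cells suspended in saline at 10^8 cfu/mL, incubated 37 °C for 96 h microaerobically (5% O2, 10% CO2, 85% N2) alongside blank and positive controls. Triplicate tests.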

Point of comparison: `Cc1ncc([N+](=O)[O-])n1CCO` [METRONIDAZOLE], MIC 128 mg/L (≈ 748 µM). Against it:
- C=CC1=C(C)C(=O)C=C2[C@]1(OO)CC[C@H](C(=C)C)[C@@]2(C)CCC(=O)OC [TRIGONOCHINENE C] — 2.6-fold lower, 50 mg/L (≈ 139 µM)
- C=CC1=C(C)C(=O)C=C2[C@]13O[C@H]3C[C@H](C(=C)C)[C@@]2(C)CCC(=O)OC [TRIGONOCHINENE D] — 2.6-fold lower, 50 mg/L (≈ 146 µM)
- COc1cc2c(cc(OC)c3cc(C)c(O)cc32)c(C)c1O [TRIGONOCHINENE E] — not separable, > 50 mg/L

These compounds were tested on Staphylococcus epidermidis (assay: Antibacterial activity against Staphylococcus epidermidis ATCC 12228 after 18 hrs). Settings: ATCC 12228, 18 h.
Type: functional
Outline: as §2

Point of comparison: `COc1cc2c(cc(OC)c3cc(C)c(O)cc32)c(C)c1O` [TRIGONOCHINENE E], MIC 6.25 mg/L (≈ 20.9 µM). Against it:
- C=CCc1ccc(O)c(-c2cc(CC=C)ccc2O)c1 [MAGNOLOL] — the same, 6.25 mg/L (≈ 23.5 µM)
- C=CC1=C(C)C(=O)C=C2[C@]1(OO)CC[C@H](C(=C)C)[C@@]2(C)CCC(=O)OC [TRIGONOCHINENE C] — 4-fold higher, 25 mg/L (≈ 69.4 µM)
- C=CC1=C(C)C(=O)C=C2[C@]13O[C@H]3C[C@H](C(=C)C)[C@@]2(C)CCC(=O)OC [TRIGONOCHINENE D] — higher, > 50 mg/L

These compounds were tested on Helicobacter pylori (assay: Antibacterial activity against Helicobacter pylori SS1 after 96 hrs). Settings: SS1, 96 h.
Type: functional
Outline: as §3

Point of comparison: `C=CC1=C(C)C(=O)C=C2[C@]1(OO)CC[C@H](C(=C)C)[C@@]2(C)CCC(=O)OC` [TRIGONOCHINENE C], MIC 50 mg/L (≈ 139 µM). Against it:
- Cc1ncc([N+](=O)[O-])n1CCO [METRONIDAZOLE] — 100-fold lower, 0.5 mg/L (≈ 2.92 µM)
- C=CC1=C(C)C(=O)C=C2[C@]13O[C@H]3C[C@H](C(=C)C)[C@@]2(C)CCC(=O)OC [TRIGONOCHINENE D] — 2-fold lower, 25 mg/L (≈ 73 µM)
- COc1cc2c(cc(OC)c3cc(C)c(O)cc32)c(C)c1O [TRIGONOCHINENE E] — 2-fold lower, 25 mg/L (≈ 83.8 µM)

What follows are compounds tested on Staphylococcus aureus (assay: Antibacterial activity against Staphylococcus aureus ATCC 25923 after 18 hrs). Settings: ATCC 25923, 18 h.
Type: functional
Outline: as §2

Point of comparison: `C=CC1=C(C)C(=O)C=C2[C@]1(OO)CC[C@H](C(=C)C)[C@@]2(C)CCC(=O)OC` [TRIGONOCHINENE C], MIC 50 mg/L (≈ 139 µM). Against it:
- C=CCc1ccc(O)c(-c2cc(CC=C)ccc2O)c1 [MAGNOLOL] — 4-fold lower, 12.5 mg/L (≈ 46.9 µM)
- C=CC1=C(C)C(=O)C=C2[C@]13O[C@H]3C[C@H](C(=C)C)[C@@]2(C)CCC(=O)OC [TRIGONOCHINENE D] — higher, > 50 mg/L
- COc1cc2c(cc(OC)c3cc(C)c(O)cc32)c(C)c1O [TRIGONOCHINENE E] — 8-fold lower, 6.25 mg/L (≈ 20.9 µM)

The compounds below were run on Bacillus subtilis (assay: Antibacterial activity against Bacillus subtilis CMCC 63501 after 18 hrs). Settings: not given.
Type: functional
Outline: as §2

Point of comparison: `C=CCc1ccc(O)c(-c2cc(CC=C)ccc2O)c1` [MAGNOLOL], MIC 12.5 mg/L (≈ 46.9 µM). Against it:
- C=CC1=C(C)C(=O)C=C2[C@]1(OO)CC[C@H](C(=C)C)[C@@]2(C)CCC(=O)OC [TRIGONOCHINENE C] — the same, 12.5 mg/L (≈ 34.7 µM)
- C=CC1=C(C)C(=O)C=C2[C@]13O[C@H]3C[C@H](C(=C)C)[C@@]2(C)CCC(=O)OC [TRIGONOCHINENE D] — higher, > 50 mg/L
- COc1cc2c(cc(OC)c3cc(C)c(O)cc32)c(C)c1O [TRIGONOCHINENE E] — higher, > 50 mg/L

The compounds below were run on Candida albicans (assay: Antifungal activity against Candida albicans after 48 hrs). Settings: not given.
Type: functional
Outline: as §1

Point of comparison: `COc1cc2c(cc(OC)c3cc(C)c(O)cc32)c(C)c1O` [TRIGONOCHINENE E], MIC 12.5 mg/L (≈ 41.9 µM). Against it:
- C=CC1=C(C)C(=O)C=C2[C@]1(OO)CC[C@H](C(=C)C)[C@@]2(C)CCC(=O)OC [TRIGONOCHINENE C] — higher, > 50 mg/L
- C=CC1=C(C)C(=O)C=C2[C@]13O[C@H]3C[C@H](C(=C)C)[C@@]2(C)CCC(=O)OC [TRIGONOCHINENE D] — higher, > 50 mg/L

The compounds below were run on Pseudomonas aeruginosa (assay: Antibacterial activity against Pseudomonas aeruginosa after 18 hrs). Settings: not given.
Type: functional
Outline: as §2

`C=CCc1ccc(O)c(-c2cc(CC=C)ccc2O)c1` [MAGNOLOL] and `COc1cc2c(cc(OC)c3cc(C)c(O)cc32)c(C)c1O` [TRIGONOCHINENE E] cannot be ordered by MIC: over 50 mg/L for the first, over 50 mg/L for the second.

`C=CC1=C(C)C(=O)C=C2[C@]1(OO)CC[C@H](C(=C)C)[C@@]2(C)CCC(=O)OC` [TRIGONOCHINENE C] and `C=CC1=C(C)C(=O)C=C2[C@]13O[C@H]3C[C@H](C(=C)C)[C@@]2(C)CCC(=O)OC` [TRIGONOCHINENE D] cannot be ordered by MIC: over 50 mg/L for the first, over 50 mg/L for the second.

The compounds below were run on Micrococcus luteus (assay: Antibacterial activity against Micrococcus luteus ATCC 9341 after 18 hrs). Settings: ATCC 9341, 18 h.
Type: functional
Outline: as §2

Point of comparison: `COc1cc2c(cc(OC)c3cc(C)c(O)cc32)c(C)c1O` [TRIGONOCHINENE E], MIC 12.5 mg/L (≈ 41.9 µM). Against it:
- C=CCc1ccc(O)c(-c2cc(CC=C)ccc2O)c1 [MAGNOLOL] — 2-fold lower, 6.25 mg/L (≈ 23.5 µM)
- C=CC1=C(C)C(=O)C=C2[C@]1(OO)CC[C@H](C(=C)C)[C@@]2(C)CCC(=O)OC [TRIGONOCHINENE C] — the same, 12.5 mg/L (≈ 34.7 µM)
- C=CC1=C(C)C(=O)C=C2[C@]13O[C@H]3C[C@H](C(=C)C)[C@@]2(C)CCC(=O)OC [TRIGONOCHINENE D] — higher, > 50 mg/L
